Data as given in article PMC5629310 (Journal of Arthropod-Borne Diseases, 2017).
Like-named read-outs stand apart in the source and are kept apart here.

Columns and labels:
[1] = test system: Leishmania major promastigotes (vaccine strain MRHO/IR/75/ER); settings: read-out: Anti-promastigote activity IC50; L. major promastigotes; previous compounds 1a-b; ref Tahghighi et al. 2013; cited from earlier work
[2] = test system: amastigote form of L. major in murine peritoneal macrophages; settings: previous compounds 1a-b; result in words; ref Tahghighi et al. 2013; cited from earlier work
[3] = test system: mouse peritoneal macrophages; settings: read-out: Cytotoxicity CC50, previous compounds 1a-b, ref Tahghighi et al. 2013; cited from earlier work
[4] = test system: Leishmania major promastigotes (vaccine strain MRHO/IR/75/ER); assay: Antileishmanial activity against Leishmania major promastigotes; type: cell-based; settings: for IC50: Leishmania major, 24 h, read-out: Anti-promastigote activity IC50
[5] = Toxicity against macrophages; type: cell-based, mouse; settings: BALB/c, mouse, mouse peritoneal macrophages
Method in brief: (§1)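 BALB/c peritoneal macrophages, collected by PBS lavage, were kept in RPMI 1640 with 10% heat-inactivated FBS, 2mM glutamine and penicillin/streptomycin. Cells were seeded at 2×10^5/well and allowed to adhere. Medium was replaced with a graded series of test compound for 24 h at 37 °C, 5% CO2, with a DMSO negative control. Viability was read by MTT. Two independent experiments were run in triplicate, and CC50 was taken by linear regression.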

[6] = test system: mouse peritoneal macrophages; assay: Toxicity against macrophages; type: cell-based; settings: CC50 macrophages / IC50 promastigotes
Method in brief: as §1

For O=[N+]([O-])c1ccc(-c2nnc(NCCCO)s2)o1 [Compound 1a, 3-(5-(5-nitrofuran-2-yl)-1,3,4-thiadiazol-2-ylamino) propan-1-ol], the IC50 [1] is listed as 18 ± 0.2 µM, the “Number of intracellular amastigotes per macrophage, percentage of macrophage infectivity and infectivity index compared with control group” value [2] is listed as “decreased” and the CC50 [3] is listed as 62.3 µM.

For O=[N+]([O-])c1ccc(-c2nnc(NCCCO)s2)s1 [Compound 1b, 3-(5-(5-nitrothiophen-2-yl)-1,3,4-thiadiazol-2-ylamino) propan-1-ol], the “fold more potent than 5-nitrofuran counterpart 1a” value ([4]; promastigote IC50, 1b versus 1a) is given as 6 fold, the IC50 [1] is given as 3 ± 0.41 µM and the “Number of intracellular amastigotes per macrophage, percentage of macrophage infectivity and infectivity index compared with control group” value [2] is given as “decreased”. The CC50 [3] was 42.2 µM.

With O=[N+]([O-])c1ccc(-c2nnc(N3CCC(O)CC3)s2)o1 [Compound 5a, 1-(5-(5-nitrofuran-2-yl)-1,3,4-thiadiazol-2-yl)piperidin-4-ol] the IC50 [4] was 68.9 ± 0.107 µM, the CC50 at 24 h [5] was 78.5 µM and the “SI (selectivity index CC50/IC50)” value [6] was 1.14.

In the case of O=[N+]([O-])c1ccc(-c2nnc(N3CCC(O)CC3)s2)s1 [Compound 5b, 1-(5-(5-nitrothiophen-2-yl)-1,3,4-thiadiazol-2-yl)piperidin-4-ol], the IC50 [4] is reported as 27 ± 0.12 µM, the CC50 at 24 h [5] is reported as 63.6 µM and the “SI (selectivity index CC50/IC50)” value [6] is reported as 2.35.

In the case of OC(Cn1cncn1)(Cn1cncn1)c1ccc(F)cc1F [Fluconazole, reference compound], the IC50 [4] is reported as 941.1 ± 4.98 µM.
